Molecules are shown by their SMILES. Several values for one entry are separate records, joined by “and”; a condition that tells them apart may be missing. Equal entries are not always repeated. Activity calls are given as the source filed them. The calls are words filed in the database; no cut-off is given here. Peptide text beside a SMILES is read from it.

Experiment [1] in a line: Binding affinity to avian pancreatic polypeptide containing bipartite tetracysteine motif at 25 nM. The method in brief: (§1)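 Fluorescence titration: 25 nM FlAsH or ReAsH titrated with increasing synthetic peptide or protein domain in 100 mM Tris-HCl pH 7.8 with 3.5 mM TCEP, 1 mM EDT, 1 mM EDTA. Emission read at 530 ± 12.5 nm (FlAsH) or 630 ± 17.5 nm (ReAsH) after reaching equilibrium, tracked over time. Apparent Kd taken from intensity versus concentration. Points are means of ≥3 independent titrations ± s.d.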

Experiment [2] in a line: Binding affinity to avian pancreatic polypeptide containing bipartite tetracysteine motif at 100 nM. Particulars: filed as agonist.
The nature of experiment [3]: Binding affinity to alpha helix of avian pancreatic polypeptide by circular dichroism spectroscopy. The method in brief: (§2)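 CD spectra recorded at 25 °C in 10 mM sodium phosphate pH 7.0 with no competing dithiols. Protein at 10 μM (aPP, Zip4) or 20 μM (GCN4, Jun); unmodified peptides and their FlAsH complexes. Three wavelength scans at 50 nm min-1 averaged, buffer-only background subtracted.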

Experiment [4] is described as follows: Binding affinity to avian pancreatic polypeptide containing bipartite tetracysteine motif. A digest of the protocol: as §1
The test system of experiment [5] is HeLa. The experiment in a line: Binding affinity to eGFP-tagged avian pancreatic polypeptide expressed in human HeLa cells at 500 nM after 10 hrs by FRET assay. Format: cell-based.
The test system of experiment [6] is HeLa. Put plainly: Binding affinity to eGFP-tagged avian pancreatic polypeptide expressed in human HeLa cells at 100 uM after 30 mins by FRET assay. Type of experiment: cell-based.
Experiment [7] deals with HeLa. The experiment in a line: Binding affinity to eGFP-tagged avian pancreatic polypeptide expressed in human HeLa cells by flow cytometry. Format: cell-based. A digest of the protocol: (§3)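 Live HeLa cells transiently expressing eGFP fusions (aPP C-terminal or GCN4 N-terminal to eGFP) or eGFP alone. Stained 30 min with 500 nM ReAsH-EDT2 plus 100 μM EDT in phenol red-free, serum-free DMEM with 2 mM L-glutamine. PBS wash, then 0.75 mM BAL 30 min. Cells trypsinized and run by flow cytometry: eGFP 488 nm laser, 530 ± 15 nm; ReAsH 568 nm laser, 610 ± 10 nm. Mean ReAsH intensity plotted per log unit of eGFP.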

A short description of experiment [8]: Binding affinity to alpha helix of avian pancreatic polypeptide F24P mutant by circular dichroism spectroscopy. A digest of the protocol:
as §2

Experiment [9] can be described thus: Binding affinity to avian pancreatic polypeptide F24P mutant. The method in brief: as §1
Experiment [10] deals with HeLa. Put plainly: Binding affinity to eGFP-tagged avian pancreatic polypeptide F24P mutant expressed in human HeLa cells at 500 nM after 10 hrs by FRET assay. Type of experiment: cell-based.
The subject of experiment [11] is HeLa. The experiment in a line: Binding affinity to eGFP-tagged avian pancreatic polypeptide F24P mutant expressed in human HeLa cells at 100 uM after 30 mins by FRET assay. Type of experiment: cell-based.
Experiment [12] relates to HeLa. Put plainly: Binding affinity to eGFP-tagged avian pancreatic polypeptide F24P mutant expressed in human HeLa cells by flow cytometry. Format: cell-based. The method in brief: as §3
Experiment [13] in a line: Binding affinity to c-Jun L20P mutant at 25 degC by circular dichroism spectroscopy.
Experiment [14] can be described thus: Binding affinity to c-Jun homodimer L20P mutant containing bipartite tetracysteine motif. The method in brief: as §1
Experiment [15] can be described thus: Binding affinity to beta sheet of tryptophan Zip4 polypeptide W916A mutant by circular dichroism spectroscopy. The method in brief: as §2
Experiment [16] is described as follows: Binding affinity to tryptophan Zip4 polypeptide W916A mutant containing bipartite tetracysteine motif. A digest of the protocol:
as §1

The nature of experiment [17]: Binding affinity to alpha helix of avian pancreatic polypeptide F24/Y31P mutant by circular dichroism spectroscopy. The method in brief:
as §2

Experiment [18] in a line: Binding affinity to avian pancreatic polypeptide F24/Y31P mutant. The method in brief:
as §1

The nature of experiment [19]: Binding affinity to tryptophan Zip4 polypeptide containing bipartite tetracysteine motif at 25 nM. A digest of the protocol: as §1
The nature of experiment [20]: Binding affinity to tryptophan Zip4 polypeptide containing bipartite tetracysteine motif at 100 nM.
The nature of experiment [21]: Binding affinity to beta sheet structure of tryptophan Zip4 polypeptide by circular dichroism spectroscopy. A digest of the protocol:
as §2

Experiment [22] can be described thus: Binding affinity to tryptophan Zip4 polypeptide containing bipartite tetracysteine motif. The method in brief: as §1

For the compound `CC[C@H](C)[C@H](NC(=O)[C@H](CC(C)C)NC(=O)[C@H](CC(=O)O)NC(=O)[C@H](CCC(=O)O)NC(=O)[C@@H](NC(=O)[C@@H]1CCCN1C(=O)[C@H](C)NC(=O)[C@H](CC(=O)O)NC(=O)[C@H](CC(=O)O)NC(=O)CNC(=O)[C@@H]1CCCN1C(=O)[C@H](Cc1ccc(O)cc1)NC(=O)[C@@H](NC(=O)[C@@H]1CCCN1C(=O)[C@H](CCC(N)=O)NC(=O)[C@H](CO)NC(=O)[C@@H]1CCCN1C(=O)[C@H](CS)NC(=O)[C@H](CS)NC(=O)[C@H](CC(N)=O)NC(=O)[C@H](CC(C)C)NC(=O)[C@H](Cc1ccccc1)NC(C)=O)[C@H](C)O)C(C)C)C(=O)N[C@@H](CCCNC(=N)N)C(=O)N[C@@H](Cc1ccccc1)C(=O)N[C@@H](Cc1ccc(O)cc1)C(=O)N[C@@H](CC(=O)O)C(=O)N[C@@H](CC(N)=O)C(=O)N[C@@H](CC(C)C)C(=O)N[C@@H](CCC(N)=O)C(=O)N[C@@H](CCC(N)=O)C(=O)N[C@@H](Cc1ccc(O)cc1)C(=O)N[C@@H](CC(C)C)C(=O)N[C@@H](CC(N)=O)C(=O)N[C@H](C(=O)N[C@@H](CS)C(=O)N[C@@H](CS)C(=O)N[C@@H](CCSC)C(=O)N[C@@H](CCC(=O)O)C(=O)N1CCC[C@H]1C(N)=O)C(C)C`, the outcome (in [1]; with HeLa [5]; in the experiment with HeLa [6]; with HeLa [7]) was Active. In addition, the Activity entry in [2] was “Agonist”. Also, in experiment [3], the result was inactive. Further, in experiment [4], the Kapp was 5.8 µM and 3.4 µM.
`CC[C@H](C)[C@H](NC(=O)[C@H](CC(C)C)NC(=O)[C@H](CC(=O)O)NC(=O)[C@H](CCC(=O)O)NC(=O)[C@@H](NC(=O)[C@@H]1CCCN1C(=O)[C@H](C)NC(=O)[C@H](CC(=O)O)NC(=O)[C@H](CC(=O)O)NC(=O)CNC(=O)[C@@H]1CCCN1C(=O)[C@H](Cc1ccc(O)cc1)NC(=O)[C@@H](NC(=O)[C@@H]1CCCN1C(=O)[C@H](CCC(N)=O)NC(=O)[C@H](CO)NC(=O)[C@@H]1CCCN1C(=O)[C@H](CS)NC(=O)[C@H](CS)NC(=O)[C@H](CC(N)=O)NC(=O)[C@H](CC(C)C)NC(=O)[C@H](Cc1ccccc1)NC(C)=O)[C@H](C)O)C(C)C)C(=O)N[C@@H](CCCNC(=N)N)C(=O)N1CCC[C@H]1C(=O)N[C@@H](Cc1ccc(O)cc1)C(=O)N[C@@H](CC(=O)O)C(=O)N[C@@H](CC(N)=O)C(=O)N[C@@H](CC(C)C)C(=O)N[C@@H](CCC(N)=O)C(=O)N[C@@H](CCC(N)=O)C(=O)N[C@@H](Cc1ccc(O)cc1)C(=O)N[C@@H](CC(C)C)C(=O)N[C@@H](CC(N)=O)C(=O)N[C@H](C(=O)N[C@@H](CS)C(=O)N[C@@H](CS)C(=O)N[C@@H](CCSC)C(=O)N[C@@H](CCC(=O)O)C(=O)N1CCC[C@H]1C(N)=O)C(C)C`: the result (in experiment [8]; with HeLa [10]) was inactive. The Kapp in experiment [9] is 27 µM and 22 µM. The outcome in the experiment on HeLa [11] and with HeLa [12] was Active.
For the compound `CC[C@H](C)[C@H](NC(=O)[C@H](CCCNC(=N)N)NC(=O)[C@H](Cc1c[nH]c2ccccc12)NC(C)=O)C(=O)N[C@@H](C)C(=O)N[C@@H](CCCNC(=N)N)C(=O)N[C@@H](CC(C)C)C(=O)N[C@@H](CCC(=O)O)C(=O)N[C@@H](CCC(=O)O)C(=O)N[C@@H](CCCCN)C(=O)N[C@H](C(=O)N[C@@H](CCCCN)C(=O)N[C@H](C(=O)N[C@@H](CC(C)C)C(=O)N[C@@H](CCCCN)C(=O)N[C@@H](C)C(=O)N[C@@H](CCC(N)=O)C(=O)N[C@@H](CC(N)=O)C(=O)N[C@@H](CO)C(=O)N[C@@H](CCC(=O)O)C(=O)N1CCC[C@H]1C(=O)N[C@@H](C)C(=O)N[C@@H](CO)C(=O)N[C@H](C(=O)N[C@@H](C)C(=O)N[C@@H](CC(N)=O)C(=O)N[C@@H](CCSC)C(=O)N[C@@H](CC(C)C)C(=O)N[C@@H](CCCNC(=N)N)C(=O)N[C@@H](CCC(=O)O)C(=O)N[C@@H](CCC(N)=O)C(=O)N[C@H](C(=O)N[C@@H](C)C(=O)N[C@@H](CCC(N)=O)C(=O)N[C@@H](CC(C)C)C(=O)N[C@@H](CCCCN)C(=O)N[C@@H](CCC(N)=O)C(=O)N[C@@H](CCCCN)C(=O)N[C@H](C(=O)N[C@@H](CS)C(=O)N[C@@H](CS)C(N)=O)C(C)C)C(C)C)[C@@H](C)O)[C@@H](C)O)C(C)C` (Ac-WRIARLEEKVKTLKAQNSEPASTANMLREQVAQLKQKVCC-NH2), the outcome in [13] was inactive. The compound further registered a Kapp in experiment [14] greater than 111 µM.
`CSCC[C@H](NC(=O)[C@H](CS)NC(=O)[C@H](CS)NC(=O)[C@@H](NC(=O)[C@H](Cc1c[nH]c2ccccc12)NC(=O)[C@@H](NC(=O)[C@H](C)NC(=O)[C@@H](NC(=O)[C@H](CCCCN)NC(=O)[C@@H](NC(=O)[C@H](C)NC(=O)[C@H](CC(=O)O)NC(=O)[C@H](CC(=O)O)NC(=O)[C@H](C)NC(=O)[C@@H](NC(=O)[C@H](Cc1c[nH]c2ccccc12)NC(=O)[C@H](CCC(=O)O)NC(=O)[C@H](CS)NC(=O)[C@H](CS)NC(=O)[C@H](CC(N)=O)NC(=O)[C@H](CC(C)C)NC(=O)[C@H](Cc1ccccc1)NC(C)=O)[C@@H](C)O)[C@@H](C)O)[C@@H](C)O)[C@@H](C)O)[C@@H](C)O)C(=O)N[C@@H](CCC(=O)O)C(=O)N1CCC[C@H]1C(N)=O` (Ac-FLNCCEWTADDATKTATWTCCMEP-NH2): in experiment [15], the outcome was inactive. The Kapp in experiment [16] was 38 µM and 13 µM.
For the compound `CC[C@H](C)[C@H](NC(=O)[C@H](CC(C)C)NC(=O)[C@H](CC(=O)O)NC(=O)[C@H](CCC(=O)O)NC(=O)[C@@H](NC(=O)[C@@H]1CCCN1C(=O)[C@H](C)NC(=O)[C@H](CC(=O)O)NC(=O)[C@H](CC(=O)O)NC(=O)CNC(=O)[C@@H]1CCCN1C(=O)[C@H](Cc1ccc(O)cc1)NC(=O)[C@@H](NC(=O)[C@@H]1CCCN1C(=O)[C@H](CCC(N)=O)NC(=O)[C@H](CO)NC(=O)[C@@H]1CCCN1C(=O)[C@H](CS)NC(=O)[C@H](CS)NC(=O)[C@H](CC(N)=O)NC(=O)[C@H](CC(C)C)NC(=O)[C@H](Cc1ccccc1)NC(C)=O)[C@H](C)O)C(C)C)C(=O)N[C@@H](CCCNC(=N)N)C(=O)N1CCC[C@H]1C(=O)N[C@@H](Cc1ccc(O)cc1)C(=O)N[C@@H](CC(=O)O)C(=O)N[C@@H](CC(N)=O)C(=O)N[C@@H](CC(C)C)C(=O)N[C@@H](CCC(N)=O)C(=O)N[C@@H](CCC(N)=O)C(=O)N1CCC[C@H]1C(=O)N[C@@H](CC(C)C)C(=O)N[C@@H](CC(N)=O)C(=O)N[C@H](C(=O)N[C@@H](CS)C(=O)N[C@@H](CS)C(=O)N[C@@H](CCSC)C(=O)N[C@@H](CCC(=O)O)C(=O)N1CCC[C@H]1C(N)=O)C(C)C`, the result in experiment [17] was inactive. Besides, in [18], the Kapp was 65 µM and 72 µM.
Regarding `CSCC[C@H](NC(=O)[C@H](CS)NC(=O)[C@H](CS)NC(=O)[C@@H](NC(=O)[C@H](Cc1c[nH]c2ccccc12)NC(=O)[C@@H](NC(=O)[C@H](Cc1c[nH]c2ccccc12)NC(=O)[C@@H](NC(=O)[C@H](CCCCN)NC(=O)[C@@H](NC(=O)[C@H](C)NC(=O)[C@H](CC(=O)O)NC(=O)[C@H](CC(=O)O)NC(=O)[C@H](Cc1c[nH]c2ccccc12)NC(=O)[C@@H](NC(=O)[C@H](Cc1c[nH]c2ccccc12)NC(=O)[C@H](CCC(=O)O)NC(=O)[C@H](CS)NC(=O)[C@H](CS)NC(=O)[C@H](CC(N)=O)NC(=O)[C@H](CC(C)C)NC(=O)[C@H](Cc1ccccc1)NC(C)=O)[C@@H](C)O)[C@@H](C)O)[C@@H](C)O)[C@@H](C)O)[C@@H](C)O)C(=O)N[C@@H](CCC(=O)O)C(=O)N1CCC[C@H]1C(N)=O` (Ac-FLNCCEWTWDDATKTWTWTCCMEP-NH2), the result in [19] and in [20] was Active. Further, in experiment [21], the outcome was inactive. Besides, the Kapp in experiment [22] was 0.62 µM and 0.38 µM.

The values are drawn from ChEMBL document CHEMBL1240333, “Surveying polypeptide and protein domain conformation and association with FlAsH and ReAsH” (Nat Chem Biol, 2007).
